In ChEMBL document CHEMBL3352206, “Discovery of substituted 4-aminoquinazolines as selective Toll-like receptor 4 ligands” (Bioorg Med Chem Lett, 2014) one finds Activity data, which are given here for 21 compounds.

One data set deals with HepG2. Briefly: Cytotoxicity against human HepG2 cells at 10 uM by MTT assay. The class given is functional. The method in brief: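 HepG2 viability by MTT at 10 μM compound; OD570–650 normalized to vehicle-treated cells in the same experiment.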
For data set [1], the target named is Toll-like receptor 4 (Homo sapiens) (UniProt O00206). Description: Activation of human TLR4 fransfectoma in HEK Blue cells at 0.5 uM relative to LPS. In kind it is cell-based. Particulars: HEK293. Summed up:
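hTLR4 HEK Blue transfectoma cells incubated with compound at 0.5 μM for 20–22 h; SEAP read by QuantiBlue OD630. Values normalized to LPS (100 ng/mL) positive control set at 100.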

Data set [2] deals with BMDC. Description: Induction of CD86 expression in TLR4-deficient CD11c+ population of mouse BMDC. The class given is functional. The method in brief: (§1)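 BMDC from wild-type or Tlr4−/− mice treated with compound or vehicle (0.5% DMSO); stained for CD11c plus CD40, CD80 or CD86. Marker expression assessed by flow cytometry on gated CD11c+ cells.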
The subject of data set [3] is PBMC. Description: Cytotoxicity against human PBMC at 10 uM after 18 hrs incubation by MTT assay. In kind it is cell-based. Summed up: (§2)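 Human PBMC or mouse BMDC incubated 18 h with compound at 10 μM; viability by MTT assay, reported as percent.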
In data set [4] the target is T1, Toll-like receptor 4/MD-2 (Homo sapiens) (UniProt O00206+Q9Y6Y9). Briefly: Activation of human TLR4/MD2 complex expressed in HEK293 Blue cells coexpressing CD14 assessed as SEAP secretion at 10 uM after 20 to 24 hrs by SEAPorter assay. In kind it is cell-based.
The next data set relates to L929. Briefly: Induction of type 1 IFN release in mouse L929-ISRE cells assessed as luciferase release at 10 uM. The class given is functional, cell-based. The method in brief:
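Human PBMC incubated overnight with compound (10 μM), LPS (10 ng/mL) or vehicle; type I IFN in supernatant quantified as luciferase release from L929-ISRE reporter cells. Mean ± SEM of triplicates.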

In data set [5] the test system is BMDC. Briefly: Induction of CD40 expression in wild type CD11c+ population of mouse BMDC. The class given is functional. The method in brief: as §1
Data set [6] deals with BMDC. Description: Induction of CD86 expression in wild type CD11c+ population of mouse BMDC. In kind it is functional. Summed up: as §1
Data set [7] concerns BMDC. Briefly: Induction of IL-6 production in TLR4-deficient mouse BMDC at 10 uM by ELISA. In kind it is functional. The method in brief: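 BMDC from wild-type and TLR4-deficient mice stimulated with compound at 10 μM; IL-6 in culture supernatant by ELISA.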
A short description of data set [8]: Cytotoxicity against mouse BMDC at 10 uM after 18 hrs incubation by MTT assay. Summed up: as §2
(In general: Tetrazolium dyes change colour on reduction, which living cells bring about.)

The test system of data set [9] is BMDC. Briefly: Induction of CD80 expression in TLR4-deficient CD11c+ population of mouse BMDC. The class given is functional. Summed up:
as §1

The target in data set [10] is Toll-like receptor 4 (Homo sapiens) (UniProt O00206). Description: Activation of human TLR4 complex expressed in MD2-deficient HEK293 Blue cells coexpressing CD14 assessed as SEAP secretion at 10 uM after 20 to 24 hrs by SEAPorter assay. In kind it is cell-based.
In data set [11] the test system is PBMC. Description: Induction of CD83 expression in CD11c+ HLA-DR+ population of human PBMC. The class given is functional, cell-based. Summed up: (§3)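 Human PBMC incubated overnight with compound at 5 μM; CD80 and CD83 measured by flow cytometry on gated CD11c+HLA-DR+ cells. Two independent experiments.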
Data set [12] deals with T1, Toll-like receptor 4/MD-2 (Homo sapiens). Briefly: Activation of human TLR4/MD2 complex expressed in HEK293 Blue cells coexpressing CD14 assessed as SEAP secretion at 10 uM after 20 to 24 hrs by SEAPorter assay in presence of Rhodobacter sphaeroides LPS. The class given is cell-based. The method in brief:
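hTLR4/MD-2/CD14 transfectoma cells given 10 μM compound or 10 ng/mL LPS, with or without the TLR4 antagonist LPS-RS (Rhodobacter sphaeroides LPS; 12, 111, 1000 ng/mL). TLR4/NF-κB activation read as SEAP in supernatant. One-way ANOVA with Dunnett's test versus vehicle.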

The target is the same in data set [13]. Description: Activation of human TLR4/MD2 complex in human THP1 cells assessed as induction of NFkappaB activation incubated for 18 hrs. In kind it is cell-based. Particulars: THP-1. Summed up: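 CellSensor THP-1 or RAW264.7 cells carrying an NF-κB-driven FRET β-lactamase reporter; graded compound concentrations for 18 h. NF-κB activation normalized to LPS (5 ng/mL) and expressed as percent activation.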

Data set [14] deals with PBMC. Description: Induction of CD80 expression in CD11c+ HLA-DR+ population of human PBMC. The class given is functional, cell-based. Summed up: as §3
Data set [15] relates to BMDC. Description: Induction of CD40 expression in TLR4-deficient CD11c+ population of mouse BMDC. The class given is functional. Summed up: as §1
Data set [16] has as its system BMDC. Description: Induction of CD80 expression in wild type CD11c+ population of mouse BMDC. In kind it is functional. The method in brief:
as §1

Data set [17] deals with Toll-like receptor 4/MD-2/CD14 (Mus musculus) (UniProt Q9QUK6+Q9JHF9+P10810). Briefly: Activation of mouse TLR4/MD2 complex in mouse RAW264.7 cells assessed as induction of NFkappaB activation incubated for 18 hrs.
The subject of data set [18] is PBMC. Description: Induction of IL-8 expression in human PBMC by ELISA in presence of polymyxin B. In kind it is functional, cell-based. The method in brief: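 Human PBMC incubated overnight with compound, alone or with polymyxin B (10 μg/mL); IL-8 in supernatant by ELISA. Mean ± SEM of triplicates, two independent experiments.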
(In general: ELISA stands for enzyme-linked immunosorbent assay.)

Data set [19] concerns PBMC. Briefly: Induction of IL-8 level in human PBMC at < 1 uM by ELISA. The class given is functional, cell-based. The method in brief: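 Mouse BMDC or human PBMC stimulated overnight with graded compound concentrations; IL-6 (mouse) or IL-8 (human) in supernatant by ELISA. Mean ± SEM of triplicates, two independent experiments.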
For data set [20], the target named is T1, Toll-like receptor 4/MD-2 (Homo sapiens). Briefly: Activation of human TLR4/MD2 complex expressed in HEK293 Blue cells assessed as SEAP secretion at 10 uM after 20 to 24 hrs by SEAPorter assay.
Data set [21] concerns PBMC. Description: Induction of IL-8 level in human PBMC at 0.5 uM by ELISA relative to LPS. The class given is functional. Summed up:
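Primary human PBMC stimulated overnight with compound at 0.5 μM; IL-8 in supernatant by ELISA, normalized to LPS (100 ng/mL) set at 100.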

Structures are written as SMILES. The source made the active and inactive calls. No cut-off for these calls is given here.

Sequence of Toll-like receptor 4 (Homo sapiens) (O00206 whole entry): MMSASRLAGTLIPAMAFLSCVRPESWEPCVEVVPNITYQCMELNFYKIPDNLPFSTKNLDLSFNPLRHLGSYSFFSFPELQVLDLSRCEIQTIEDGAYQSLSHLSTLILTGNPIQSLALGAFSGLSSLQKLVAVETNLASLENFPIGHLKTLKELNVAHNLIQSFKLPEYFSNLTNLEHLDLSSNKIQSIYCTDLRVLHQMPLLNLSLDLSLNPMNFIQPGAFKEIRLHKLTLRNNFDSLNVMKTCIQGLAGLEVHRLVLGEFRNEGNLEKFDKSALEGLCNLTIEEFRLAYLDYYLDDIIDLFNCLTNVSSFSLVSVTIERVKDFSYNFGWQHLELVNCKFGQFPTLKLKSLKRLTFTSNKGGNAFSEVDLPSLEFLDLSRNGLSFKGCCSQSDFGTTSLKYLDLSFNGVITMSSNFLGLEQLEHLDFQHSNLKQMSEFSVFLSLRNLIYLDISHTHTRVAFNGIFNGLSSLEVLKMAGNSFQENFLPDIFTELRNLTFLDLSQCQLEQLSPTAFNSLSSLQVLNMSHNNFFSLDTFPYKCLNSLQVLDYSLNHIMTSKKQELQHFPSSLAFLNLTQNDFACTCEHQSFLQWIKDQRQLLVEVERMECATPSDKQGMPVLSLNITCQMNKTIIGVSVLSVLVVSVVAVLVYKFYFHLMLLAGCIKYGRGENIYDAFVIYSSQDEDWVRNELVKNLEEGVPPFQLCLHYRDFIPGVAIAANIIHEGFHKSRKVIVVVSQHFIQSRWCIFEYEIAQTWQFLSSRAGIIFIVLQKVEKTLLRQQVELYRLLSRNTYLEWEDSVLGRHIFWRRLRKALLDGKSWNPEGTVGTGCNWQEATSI

`CCOC(=O)c1nc(Nc2cc(Oc3ccccc3C(F)(F)F)cc([N+](=O)[O-])c2)c2ccccc2n1`: the values for the Activity (with HepG2; in data set [1]) were 67.1% and 58.7%, respectively.

Regarding `CC(C)OC(=O)c1nc(Nc2cc(Oc3ccccc3Br)cc([N+](=O)[O-])c2)c2ccccc2n1`, the Activity was found to be 106.5% in the data set with HepG2 and 67.8% in data set [1].

On to `CCOC(=O)c1nc(Nc2cc(Oc3ccccc3)cc([N+](=O)[O-])c2)c2ccccc2n1`, for which the result (in the data set with BMDC [2]; with BMDC [7]; in the data set on BMDC [9]; in data set [10]; in data set [12]; in the data set with BMDC [15]) was inactive. For the same compound, the outcome in data set [20] was inactive. The Activity in the data set on PBMC [3] was determined as 112%; in [8], 117%; in the data set on HepG2, 93.5%; in data set [1], 49.1%. In addition, the result (in data set [4]; in the data set on L929; in the data set on BMDC [5]; with BMDC [6]; in the data set on PBMC [11]; in data set [13]) was Active. For the same compound, the result (with PBMC [14]; in the data set on BMDC [16]; in [17]; with PBMC [18]; with PBMC [19]) was Active.

In the case of `CCOC(=O)c1nc(Nc2cc(Oc3ccccc3Cl)cc([N+](=O)[O-])c2)c2ccccc2n1`, the Activity with HepG2 came to 107.4%; in [1], 73.9%.

For `CCOC(=O)c1nc(Nc2cc(Oc3ccccc3I)cc([N+](=O)[O-])c2)c2ccccc2n1`, the Activity was found to be 93.8% with HepG2 and 65.5% in data set [1].

Turning to `CCOC(=O)c1nc(Nc2cc(Oc3ccc4ccccc4c3)cc([N+](=O)[O-])c2)c2ccccc2n1`, the Activity with HepG2 stood at 111.4%; in [1], 0.8%; with PBMC [21], 0%.

For the compound `CCOC(=O)c1nc(Nc2cc(Oc3ccccc3C)cc([N+](=O)[O-])c2)c2ccccc2n1`, the Activity in the data set on HepG2 came out at 96.7%; in data set [1], 45.5%.

As to `CCOC(=O)c1nc(Nc2cc(N)cc(Oc3ccccc3)c2)c2ccccc2n1`, the Activity is 106.1% in the data set on HepG2, 0.6% in data set [1] and 0.3% with PBMC [21].

As to `CCNC(=O)c1nc(Nc2cc(Oc3ccccc3)cc([N+](=O)[O-])c2)c2ccccc2n1`, the Activity amounted to 107.4% in the data set with HepG2, 2.2% in data set [1] and 1.5% in the data set on PBMC [21].

`CC(C)OC(=O)c1nc(Nc2cc(Oc3ccccc3)cc([N+](=O)[O-])c2)c2ccccc2n1`: the Activity in the data set with HepG2 stood at 65.6%; in data set [1], 7.4%; in the data set with PBMC [21], 2.1%.

For the compound `O=C(O)c1nc(Nc2cc(Oc3ccccc3)cc([N+](=O)[O-])c2)c2ccccc2n1`, the figures for the Activity (with HepG2; in [1]; in the data set on PBMC [21]) were 84.5%, 0.6% and 0.5%, respectively.

For the compound `CCOC(=O)c1nc(Nc2cc(Oc3ccccc3Br)cc([N+](=O)[O-])c2)c2ccccc2n1`, the Activity in the data set on HepG2 is 90.8%; in [1], 79%.

Turning to `O=C(O)c1nc(Nc2cc(Oc3ccccc3Br)cc([N+](=O)[O-])c2)c2ccccc2n1`, the Activity in the data set with HepG2 turned out to be 96.3%; in data set [1], 1.6%; in the data set on PBMC [21], 0%.

Take `NC(=O)c1nc(Nc2cc(Oc3ccccc3)cc([N+](=O)[O-])c2)c2ccccc2n1`: the Activity in the data set with HepG2 came to 78.4%; in data set [1], 0%; with PBMC [21] it was 0.3%.

As to `CCOC(=O)c1nc(Nc2cc(Oc3c(C)cccc3C)cc([N+](=O)[O-])c2)c2ccccc2n1`, the results for the Activity (with HepG2; in [1]; with PBMC [21]) were 106.3%, 0.6% and 0%, respectively.

Consider `Nc1cc(Nc2nc(C(=O)O)nc3ccccc23)cc(Oc2ccccc2)c1`, for which the Activity amounted to 105% with HepG2, 1.1% in data set [1] and 0.3% in the data set with PBMC [21].

Take `CCOC(=O)c1nc(Nc2cc(Oc3cccc(C)c3)cc([N+](=O)[O-])c2)c2ccccc2n1`: the figures for the Activity (with HepG2; in [1]; in the data set on PBMC [21]) were 109.9%, 14.5% and 5.8%, respectively.

Consider `CCOC(=O)c1nc(Nc2cc(Oc3ccc(C)cc3)cc([N+](=O)[O-])c2)c2ccccc2n1`, for which the Activity was 108.8% in the data set with HepG2, 0.5% in [1] and 0.4% in the data set with PBMC [21].

As for `CC(C)CCOC(=O)c1nc(Nc2cc(Oc3ccccc3)cc([N+](=O)[O-])c2)c2ccccc2n1`, the Activity with HepG2 is 63.4%; in data set [1] it was 8.4%; in the data set with PBMC [21], 2.2%.

As to `CCOC(=O)c1nc(Nc2cc(Oc3ccccc3CC)cc([N+](=O)[O-])c2)c2ccccc2n1`, the Activity with HepG2 is 98.9%; in data set [1] it was 4.2%; in the data set with PBMC [21] it was 3.2%.

Turning to `COC(=O)c1nc(Nc2cc(Oc3ccccc3)cc([N+](=O)[O-])c2)c2ccccc2n1`, the results for the Activity (in the data set with HepG2; in data set [1]; with PBMC [21]) were 116.4%, 0.4% and 0.2%, respectively.
